Data taken from PubChem BioAssay AID2833 (NMMLSC, 2010).
Activity calls are given as the source filed them.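 How the source made its calls: active means toxic dose over reversal dose above 10, when toxic dose is under 15 µM; inactive means the rest.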

Test system: Jurkat/DNR viability with daunorubicin, trypan blue, 3 d
Experiment: ABCB1-mediated resistance reversal in Jurkat/DNR – cell-based, trypan blue viability, one SAR set, SAR follow-up (AID 2833)
Conditions: for CC50: measured here: toxicity without chemotherapeutic (TD50)
Method in brief: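 Dosing: test compound series spanning 1–100 µM, three logs / Material: Daunorubicin-resistant Jurkat/DNR human T-cell line / Input: 100,000 cells per mL / Schedule: 3-day compound exposure with daunorubicin / Evaluation: compound level giving 50% viability loss (CR50) / Detection: trypan blue microscopy counting / Reagent: daunorubicin at a constant, fixed level throughout exposure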

Compound	EC50	CC50 [µM]
O=[N+]([O-])c1ccccc1-c1nc(-c2ccc(Br)o2)no1	14.6 µM (inactive)	14.6
CCOC(=O)c1c(NC(=O)CSc2ncccn2)sc2c1CCN(Cc1ccccc1)C2	8.81 µM (inactive)	5.1
COC(=O)c1ccc(C(C(=O)NC2CCCCC2)N(Cc2ccccc2)C(=O)Cc2cccs2)cc1 (stereo not given)	10.3 µM (inactive)	8.81
CCN(CC)P(=O)(Nc1cccc(C(F)(F)F)c1)c1ccc(N(C)C)cc1NC(=O)c1ccco1 (stereo not given)	4.72 µM (inactive)	4.54
COc1ccc(-c2nn(-c3ccccc3)cc2/C=C/C(=O)N2CCN(c3ccccn3)CC2)cc1	9.9 µM (inactive)	15.2
CCCCN(C)C1=CC2=CC(=C(C#N)C#N)CCC2CC1 (stereo not given)	12.5 µM (inactive)	15.2
O=[N+]([O-])c1ccc(Nc2nc(Cl)nc(NCCO)n2)cc1	9.67 µM (inactive)	12.8
COc1ccc(/C=N/NC(=O)c2cccnc2)cc1CN1CCN(c2ccc(F)cc2)CC1	17.5 µM (inactive)	24.1
CCCCn1c(O)c(N=Nc2ccccn2)c2ccccc21	13.3 µM (inactive)	13.3
N#Cc1ccc(-c2ccc(OCC(=O)NCCc3ccccc3)cc2)cc1	43.8 µM (inactive)	21.4
Cc1cc(C)c(C#N)c(SCc2c(F)cccc2[N+](=O)[O-])n1	29.4 µM (inactive)	3.05
CC1=NN(c2ccc([N+](=O)[O-])cc2)C(=O)/C1=C/N(C)C	34.5 µM (inactive)	34.5
CCOC(=O)c1cccc(NC(=O)c2cnc3ccccc3n2)c1	13.3 µM (inactive)	15
CNc1nc2cc([N+](=O)[O-])c([N+](=O)[O-])cc2nc1NC	15.2 µM (inactive)	6.2
Cc1nc2cc(-c3cccc(F)c3)nn2c(N2CCN(C(=O)c3ccco3)CC2)c1C	1.18 µM	> 100
